Assay results from ChEMBL document CHEMBL1153414, “Discovering potent inhibitors against the beta-hydroxyacyl-acyl carrier protein dehydratase (FabZ) of Helicobacter pylori: structure-based design, synthesis, bioassay, and crystal structure determination” (J Med Chem, 2009).
Converted amounts (≈) assume the structure as drawn. The source made the active and inactive calls. No cut-off for these calls is given here.

How the values were obtained:
[1] = Inhibition of Helicobacter pylori FabZ
In short: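 Spectrophotometric HpFabZ assay following the drop in A260 as crotonoyl-CoA converts to β-hydroxybutyryl-CoA. Compounds in 1% DMSO preincubated with enzyme 1 h before starting the reaction. IC50 from logistic fit of dose-response inhibition data. Means of three determinations.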

Helicobacter pylori [2] = experiment: Antimicrobial activity against Helicobacter pylori SS1 by standard agar dilution method; assay type: functional
In short: (§1)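 Inoculum: H. pylori swabbed into sterile saline to 2.0 McFarland turbidity. Plates incubated at 37 °C under microaerobic gas (85% N₂, 10% CO₂, 5% O₂), read after 3 days. Compound-free agar as control.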

Helicobacter pylori [3] = experiment: Antimicrobial activity against Helicobacter pylori ATCC 43504 by standard agar dilution method; assay type: functional; in short: as §1
Helicobacter pylori [4] = experiment: Inhibition of Helicobacter pylori FabZ at 50 uM
In short: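 HpFabZ activity read spectrophotometrically as the A260 decrease during crotonoyl-CoA conversion to β-hydroxybutyryl-CoA. Single inhibitor level of 50 µM, compound in 1% DMSO preincubated with enzyme for 1 h before assay start.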

O=C(N/N=C/c1cc(Br)c(O)c(Br)c1O)c1cc(C(F)(F)F)cc(C(F)(F)F)c1
IC50 [1]: 2.13 µM
MIC (Helicobacter pylori [2]): 100 µg/mL (≈ 182 µM)
MIC (Helicobacter pylori [3]): 50 µg/mL (≈ 90.9 µM)

COCCN1C(=O)/C(=C\c2ccc(-c3ccc(Cl)cc3)o2)S/C1=N/c1ccccc1
inhibition (Helicobacter pylori [4]): inactive

COCCN1C(=O)/C(=C\c2ccc(-c3ccc(Cl)c(C(=O)O)c3)o2)S/C1=N/c1ccc2ccccc2c1
inhibition (Helicobacter pylori [4]): 32.2%

COCCN1C(=O)/C(=C\c2ccc(-c3ccc(Cl)c(C(=O)OC)c3)o2)S/C1=N/c1cccc(F)c1
inhibition (Helicobacter pylori [4]): inactive

COC(=O)c1cc(-c2ccc(/C=C3/S/C(=N/c4ccccc4)N(CCCN(C)C)C3=O)o2)ccc1Cl
inhibition (Helicobacter pylori [4]): inactive

COC(=O)c1cc(-c2ccc(/C=C3/S/C(=N/c4ccccc4)N(CCN4CCCC4)C3=O)o2)ccc1Cl
inhibition (Helicobacter pylori [4]): inactive

O=C(N/N=C/c1cc(Br)c(O)c(Br)c1O)c1ccc2cc(O)ccc2c1
IC50 [1]: 8.77 µM
MIC (Helicobacter pylori [2]): 100 µg/mL (≈ 208 µM)
MIC (Helicobacter pylori [3]): 100 µg/mL (≈ 208 µM)

O=C(N/N=C/c1cc(Br)c(O)c(Br)c1)c1cccnc1
inhibition (Helicobacter pylori [4]): 62.1%

O=C(Cc1ccc(O)cc1)N/N=C/c1cc(Br)c(O)c(Br)c1O
inhibition (Helicobacter pylori [4]): 50%

O=C(N/N=C/c1cc(Br)c(O)c(Br)c1O)c1ccc2ccccc2c1O
inhibition (Helicobacter pylori [4]): 87%
IC50 [1]: 1.97 µM
MIC (Helicobacter pylori [2]): 100 µg/mL (≈ 208 µM)
MIC (Helicobacter pylori [3]): 100 µg/mL (≈ 208 µM)

O=C(N/N=C/c1cc(Br)c(O)c(Br)c1O)c1ccc2ccccc2c1
inhibition (Helicobacter pylori [4]): 92.6%
MIC (Helicobacter pylori [2]): 50 µg/mL (≈ 108 µM)
MIC (Helicobacter pylori [3]): 100 µg/mL (≈ 215 µM)

O=C(N/N=C/c1cc(Br)c(O)c(Br)c1O)c1ccc2cc(Br)ccc2c1
IC50 [1]: 3.55 µM
MIC (Helicobacter pylori [2]): 50 µg/mL (≈ 92.1 µM)
MIC (Helicobacter pylori [3]): 100 µg/mL (≈ 184 µM)

O=C(N/N=C/c1cc(Br)c(O)c(Br)c1O)c1ccc(Oc2ccccc2)cc1
IC50 [1]: 12.8 µM
MIC (Helicobacter pylori [2]): inactive
MIC (Helicobacter pylori [3]): inactive

CC(C)(C)c1ccc(C(=O)N/N=C/c2cc(Br)c(O)c(Br)c2O)cc1
inhibition (Helicobacter pylori [4]): 74.4%
MIC (Helicobacter pylori [2]): 50 µg/mL (≈ 106 µM)
MIC (Helicobacter pylori [3]): 100 µg/mL (≈ 213 µM)

CCN(CC)CCN1C(=O)/C(=C\c2ccc(-c3ccc(Cl)c(C(=O)OC)c3)o2)S/C1=N/c1ccccc1
inhibition (Helicobacter pylori [4]): inactive

COCCN1C(=O)/C(=C\c2ccc(-c3ccc(Cl)c(C(=O)O)c3)o2)S/C1=N/c1ccccc1
inhibition (Helicobacter pylori [4]): 63.9%

COc1c(Br)cc(/C=N/NC(=O)c2cccnc2)c(OC)c1Br
inhibition (Helicobacter pylori [4]): 64.4%

O=C(N/N=C/c1cc(Br)c(O)c(Br)c1O)c1cc2ccccc2cc1O
IC50 [1]: 0.86 µM
MIC (Helicobacter pylori [2]): 100 µg/mL (≈ 208 µM)
MIC (Helicobacter pylori [3]): 100 µg/mL (≈ 208 µM)

COCCN1C(=O)/C(=C\c2ccc(-c3ccc(Cl)c(C(=O)OC)c3)o2)S/C1=N/c1ccccc1
inhibition (Helicobacter pylori [4]): inactive

COCCN1C(=O)/C(=C\c2ccc(-c3ccc(Cl)c(C(=O)O)c3)o2)S/C1=N/c1ccc(OC)cc1
inhibition (Helicobacter pylori [4]): 15.4%

COCCN1C(=O)/C(=C\c2ccc(-c3ccc(Cl)c(C(=O)OC)c3)o2)S/C1=N/c1cccc(C(F)(F)F)c1
inhibition (Helicobacter pylori [4]): 19.9%

COCCN1C(=O)/C(=C\c2ccc(-c3cc(C(=O)OC)ccc3Cl)o2)S/C1=N/c1ccccc1
inhibition (Helicobacter pylori [4]): inactive

COCCN1C(=O)/C(=C\c2ccc(-c3ccc(Cl)c(C(=O)OC)c3)o2)S/C1=N/c1ccc(Br)cc1
inhibition (Helicobacter pylori [4]): inactive

O=C(N/N=C/c1cc(Br)c(O)c(Br)c1O)c1ccncc1
inhibition (Helicobacter pylori [4]): 36.4%

O=C(N/N=C/c1cc(Br)c(O)c(Br)c1O)c1cccc(Br)c1
inhibition (Helicobacter pylori [4]): 96%
MIC (Helicobacter pylori [2]): 100 µg/mL (≈ 203 µM)
MIC (Helicobacter pylori [3]): 100 µg/mL (≈ 203 µM)

O=C(N/N=C/c1cc(Br)c(O)c(Br)c1O)c1ccc(-c2ccc(O)cc2)cc1
IC50 [1]: 42.7 µM
MIC (Helicobacter pylori [2]): > 100 µg/mL
MIC (Helicobacter pylori [3]): > 100 µg/mL

COCCN1C(=O)/C(=C\c2ccc(-c3ccc(Cl)c(C(=O)OC)c3)o2)S/C1=N/c1cccc(OC)c1
inhibition (Helicobacter pylori [4]): 12.6%

COCCN1C(=O)/C(=C\c2ccc(-c3ccc(Cl)c(C(=O)OC)c3)o2)S/C1=N/c1ccc(OC)cc1
inhibition (Helicobacter pylori [4]): inactive

O=C(N/N=C/c1cc(Br)c(O)c(Br)c1O)c1ccco1
inhibition (Helicobacter pylori [4]): 39.4%

O=C(N/N=C/c1cc(Br)c(O)c(Br)c1O)c1cccs1
inhibition (Helicobacter pylori [4]): 72%

O=C(N/N=C/c1cc(Br)c(O)c(Br)c1O)c1cccnc1
inhibition (Helicobacter pylori [4]): 71.4%
IC50 [1]: 39.8 µM

O=C(N/N=C/c1cc(Br)c(O)c(Br)c1O)c1ccc(Br)cc1
inhibition (Helicobacter pylori [4]): 94.2%
MIC (Helicobacter pylori [2]): 100 µg/mL (≈ 203 µM)
MIC (Helicobacter pylori [3]): 100 µg/mL (≈ 203 µM)

COCCN1C(=O)/C(=C\c2ccc(-c3ccc(Cl)c(C(=O)OC)c3)o2)S/C1=N/c1ccccc1F
inhibition (Helicobacter pylori [4]): 10%

COCCN1C(=O)/C(=C\c2ccc(-c3ccc(Cl)c(C(=O)OC)c3)o2)S/C1=N/c1ccc(C(F)(F)F)cc1
inhibition (Helicobacter pylori [4]): inactive

COCCN1C(=O)/C(=C\c2ccc(-c3ccc(Cl)c(C(=O)OC)c3)o2)S/C1=N/c1ccccc1Br
inhibition (Helicobacter pylori [4]): inactive

O=C(N/N=C/c1cc(Br)c(O)c(Br)c1O)c1ccc2c(c1)Cc1ccccc1-2
IC50 [1]: 3.75 µM
MIC (Helicobacter pylori [2]): 100 µg/mL (≈ 199 µM)
MIC (Helicobacter pylori [3]): 50 µg/mL (≈ 99.6 µM)

O=C(N/N=C/c1ccc(O)cc1O)c1cccnc1
inhibition (Helicobacter pylori [4]): 25.6%

COCCN1C(=O)/C(=C\c2ccc(-c3ccc(Cl)c(C(=O)OC)c3)o2)S/C1=N/c1ccc(F)cc1
inhibition (Helicobacter pylori [4]): inactive

COCCN1C(=O)/C(=C\c2ccc(-c3ccc(Cl)c(C(=O)OC)c3)o2)S/C1=N/c1cccc(Br)c1
inhibition (Helicobacter pylori [4]): 12%

O=C(N/N=C/c1cc(Br)c(O)c(Br)c1O)c1ccc(Cl)cc1
inhibition (Helicobacter pylori [4]): 93.8%
MIC (Helicobacter pylori [2]): > 100 µg/mL
MIC (Helicobacter pylori [3]): > 100 µg/mL

COCCN1C(=O)/C(=C\c2ccc(-c3ccc(Cl)c(C(=O)OC)c3)o2)S/C1=N/c1ccccc1C(F)(F)F
inhibition (Helicobacter pylori [4]): inactive

O=C(N/N=C/c1ccc(O)cc1)c1cccnc1
inhibition (Helicobacter pylori [4]): 15.1%

CC(=O)N/N=C/c1cc(Br)c(O)c(Br)c1O
inhibition (Helicobacter pylori [4]): 15.2%

COCCN1C(=O)/C(=C\c2ccc(-c3ccc(Cl)c(C(=O)OC)c3)o2)S/C1=N/c1ccccc1OC
inhibition (Helicobacter pylori [4]): inactive

O=C(N/N=C/c1cc(Br)c(O)c(Br)c1O)c1cccc(F)c1
inhibition (Helicobacter pylori [4]): 23.3%

COc1ccc(C(=O)N/N=C/c2cc(Br)c(O)c(Br)c2O)cc1
inhibition (Helicobacter pylori [4]): 81.4%

O=C(N/N=C/c1cc(Br)c(O)c(Br)c1O)c1ccc(F)cc1
inhibition (Helicobacter pylori [4]): 85%
IC50 [1]: 6.43 µM

O=C(N/N=C/c1cc(Br)c(O)c(Br)c1O)c1ccccc1
inhibition (Helicobacter pylori [4]): 38.8%
